Data published in ChEMBL document CHEMBL3046654, “Penoxsulam--structure-activity relationships of triazolopyrimidine sulfonamides” (Bioorg Med Chem, 2009).

Columns and labels:
Oryza sativa = test: Phytotoxicity against Oryza sativa (rice); assay type: organism-based; conditions: in vivo
Alopecurus = test: Post-emergence herbicidal activity against Alopecurus spp. compound treated as foliar application measured after 2 weeks; assay type: functional
How it was run: (§1)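 Greenhouse post-emergence foliar screen in 64 cm² pots. Seed treatments were used on some species to aid germination. Plants were grown 7–21 days at 23–29 °C day/22–28 °C night under a 15 h photoperiod. Sprayed at 2–12 cm height and the 1–4 true leaf stage.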

Fallopia convolvulus = test: Post-emergence herbicidal activity against Fallopia convolvulus compound treated as foliar application measured after 2 weeks; assay type: functional; how it was run: as §1
Avena fatua = test: Post-emergence herbicidal activity against Avena fatua compound treated as foliar application measured after 2 weeks; assay type: functional; how it was run: as §1
Ipomoea = test: Post-emergence herbicidal activity against Ipomoea spp. compound treated as foliar application measured after 2 weeks; assay type: functional; how it was run: as §1
Datura stramonium = test: Post-emergence herbicidal activity against Datura stramonium compound treated as foliar application measured after 2 weeks; assay type: functional; how it was run: as §1
Echinochloa crus-galli = test: Post-emergence herbicidal activity against Echinochloa crus-galli (barnyard grass) compound treated as foliar application measured after 2 weeks; assay type: functional; how it was run: as §1
Ipomoea hederacea = test: Post-emergence herbicidal activity against Ipomoea hederacea (ivy-leaved morning glory) compound treated as foliar application measured after 2 weeks; assay type: functional; how it was run: as §1
Setaria faberi = test: Post-emergence herbicidal activity against Setaria faberi (Giant Foxtail) compound treated as foliar application measured after 2 weeks; assay type: functional; how it was run: as §1
Stellaria media = test: Post-emergence herbicidal activity against Stellaria media compound treated as foliar application measured after 2 weeks; assay type: functional; how it was run: as §1
Abutilon theophrasti = test: Post-emergence herbicidal activity against Abutilon theophrasti (velvetleaf) compound treated as foliar application measured after 2 weeks; assay type: functional; how it was run: as §1
Xanthium strumarium = test: Post-emergence herbicidal activity against Xanthium strumarium (cocklebur) compound treated as foliar application measured after 2 weeks; assay type: functional; how it was run: as §1
Veronica hederifolia = test: Post-emergence herbicidal activity against Veronica hederifolia compound treated as foliar application measured after 2 weeks; assay type: functional; how it was run: as §1
[1] = Inhibition of acetolactatae synthase; conditions: read-out: I50
How it was run: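 Barley ALS: etiolated shoots of 5–6 d old Hector Spring barley homogenized at 0–4 °C in 20 mM HEPES pH 7.2, 1 mM EDTA, 5 mM DTT, then 33% (NH4)2SO4 cut. Reaction: 20 mM HEPES pH 7.2, 5 mM MgCl2, 0.25 mM TPP, FAD, 22.5 mM pyruvate, 0.7% DMSO final, 37 °C, 30 min. Acid decarboxylation to acetoin, then creatine/1-naphthol colour read at 530 nm. Reported as I50 (nM).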

Digitaria sanguinalis = test: Post-emergence herbicidal activity against Digitaria sanguinalis (hairy crabgrass) compound treated as foliar application measured after 2 weeks; assay type: functional; how it was run: as §1
Chenopodium album = test: Post-emergence herbicidal activity against Chenopodium album compound treated as foliar application measured after 2 weeks; assay type: functional; how it was run: as §1
Helianthus = test: Post-emergence herbicidal activity against Helianthus spp. compound treated as foliar application measured after 2 weeks; assay type: functional; how it was run: as §1
Amaranthus retroflexus = test: Post-emergence herbicidal activity against Amaranthus retroflexus compound treated as foliar application measured after 2 weeks; assay type: functional; how it was run: as §1
Sorghum halepense = test: Post-emergence herbicidal activity against Sorghum halepense (Johnson grass) compound treated as foliar application measured after 2 weeks; assay type: functional; how it was run: as §1

| IC50 [1] | SMILES | GR20 (Oryza sativa) | GR80 (Alopecurus) | GR80 (Fallopia convolvulus) | GR80 (Avena fatua) | GR80 (Ipomoea) | GR80 (Datura stramonium) | GR80 (Echinochloa crus-galli) | GR80 (Ipomoea hederacea) | GR80 (Setaria faberi) | GR80 (Stellaria media) | GR80 (Abutilon theophrasti) | GR80 (Xanthium strumarium) | GR80 (Veronica hederifolia) | GR80 (Digitaria sanguinalis) | GR80 (Chenopodium album) | GR80 (Helianthus) | GR80 (Amaranthus retroflexus) | GR80 (Sorghum halepense) |
| --- | --- | --- | --- | --- | --- | --- | --- | --- | --- | --- | --- | --- | --- | --- | --- | --- | --- | --- | --- |
| 7 nM | COc1ncc(C)c2nc(NS(=O)(=O)c3c(Cl)cccc3Cl)nn12 | 250 ppm | 250 ppm | <15 ppm | 250 ppm | <15 ppm | <15 ppm | 250 ppm | <15 ppm | 250 ppm | <15 ppm | <15 ppm | <15 ppm | <15 ppm | 250 ppm | <15 ppm | <15 ppm | <15 ppm | 250 ppm |
| 0.6 nM | COc1cnc(OC)n2nc(NS(=O)(=O)c3c(Cl)cccc3Cl)nc12 | 8 ppm | 8 ppm | 2 ppm | 8 ppm | 2 ppm | 2 ppm | 4 ppm | 2 ppm | 8 ppm | 2 ppm | 2 ppm | 2 ppm | 2 ppm | 8 ppm | 2 ppm | 2 ppm | 2 ppm | 8 ppm |
| – | COc1cnc(OC)n2nc(NS(=O)(=O)c3cc(Cl)ccc3Cl)nc12 | < 2 ppm | >1000 ppm | 19 ppm | >1000 ppm | 19 ppm | 19 ppm | 1000 ppm | 19 ppm | >1000 ppm | 19 ppm | 19 ppm | 19 ppm | 19 ppm | >1000 ppm | 19 ppm | 19 ppm | 19 ppm | >1000 ppm |
| – | COc1cccc(OC)c1S(=O)(=O)Nc1nc2c(OC)cnc(OC)n2n1 | < 0.5 ppm | <0.1 ppm | 0.5 ppm | <0.1 ppm | 0.5 ppm | 0.5 ppm | <0.5 ppm | 0.5 ppm | <0.1 ppm | 0.5 ppm | 0.5 ppm | 0.5 ppm | 0.5 ppm | <0.1 ppm | 0.5 ppm | 0.5 ppm | 0.5 ppm | <0.1 ppm |
| – | COc1cccc(C(F)(F)F)c1S(=O)(=O)Nc1nc2c(OC)cnc(OC)n2n1 | 2 ppm | 1 ppm | <0.2 ppm | 1 ppm | <0.2 ppm | <0.2 ppm | 1 ppm | <0.2 ppm | 1 ppm | <0.2 ppm | <0.2 ppm | <0.2 ppm | <0.2 ppm | 1 ppm | <0.2 ppm | <0.2 ppm | <0.2 ppm | 1 ppm |
| – | COc1cnc(OC)n2nc(NS(=O)(=O)c3c(OCCCF)cccc3C(F)(F)F)nc12 | > 250 ppm | 250 ppm | 15 ppm | 250 ppm | 15 ppm | 15 ppm | 125 ppm | 15 ppm | 250 ppm | 15 ppm | 15 ppm | 15 ppm | 15 ppm | 250 ppm | 15 ppm | 15 ppm | 15 ppm | 250 ppm |
| – | COc1cnc(OC)n2nc(NS(=O)(=O)c3ccccc3C(F)(F)F)nc12 | < 1 ppm | 435 ppm | 13 ppm | 435 ppm | 13 ppm | 13 ppm | 250 ppm | 13 ppm | 435 ppm | 13 ppm | 13 ppm | 13 ppm | 13 ppm | 435 ppm | 13 ppm | 13 ppm | 13 ppm | 435 ppm |
| 27 nM | COc1nc(F)cc2nc(NS(=O)(=O)c3c(Cl)cccc3Cl)nn12 | 8 ppm | 8 ppm | 62 ppm | 8 ppm | 62 ppm | 62 ppm | 8 ppm | 62 ppm | 8 ppm | 62 ppm | 62 ppm | 62 ppm | 62 ppm | 8 ppm | 62 ppm | 62 ppm | 62 ppm | 8 ppm |
| – | COc1cnc(OC)n2nc(NS(=O)(=O)c3cc(Cl)cc(Cl)c3)nc12 | 62 ppm | >1000 ppm | 126 ppm | >1000 ppm | 126 ppm | 126 ppm | >1000 ppm | 126 ppm | >1000 ppm | 126 ppm | 126 ppm | 126 ppm | 126 ppm | >1000 ppm | 126 ppm | 126 ppm | 126 ppm | >1000 ppm |
| 0.6 nM | COc1ncc(Cl)c2nc(NS(=O)(=O)c3c(Cl)cccc3Cl)nn12 | 4 ppm | 4 ppm | 1 ppm | 4 ppm | 1 ppm | 1 ppm | 4 ppm | 1 ppm | 4 ppm | 1 ppm | 1 ppm | 1 ppm | 1 ppm | 4 ppm | 1 ppm | 1 ppm | 1 ppm | 4 ppm |
| – | COc1ccccc1S(=O)(=O)Nc1nc2c(OC)cnc(OC)n2n1 | < 1 ppm | 1 ppm | 1 ppm | 1 ppm | 1 ppm | 1 ppm | 2 ppm | 1 ppm | 1 ppm | 1 ppm | 1 ppm | 1 ppm | 1 ppm | 1 ppm | 1 ppm | 1 ppm | 1 ppm | 1 ppm |
